The test system of one data set is Mus musculus. The data set can be described thus: Effect on mean number of arm entries in C57BL/6 mouse model of scopolamine-induced amnesia at 30 mg/kg, po administered for 5 days and measured on day 5 after 30 mins of scopolamine stimulation by Y-maze test. It counts as ADME, organism-based. The note with it: in vivo. A digest of the protocol: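 Male C57BL/6N mice given 30 mg/kg/day compound in saline by gavage for 5 days. Scopolamine 2 mg/kg in saline given i.p. 30 min before testing on the last day. Mice handled daily for 7 days beforehand. Free exploration of a three-arm Y-maze for 10 min, with entries scored manually (all four paws). Alternation = consecutive entries into three different arms.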

Data set [1] addresses T1, Nuclear factor erythroid 2-related factor 2 (Mus musculus) (UniProt Q60795).
T1 sequence (whole entry): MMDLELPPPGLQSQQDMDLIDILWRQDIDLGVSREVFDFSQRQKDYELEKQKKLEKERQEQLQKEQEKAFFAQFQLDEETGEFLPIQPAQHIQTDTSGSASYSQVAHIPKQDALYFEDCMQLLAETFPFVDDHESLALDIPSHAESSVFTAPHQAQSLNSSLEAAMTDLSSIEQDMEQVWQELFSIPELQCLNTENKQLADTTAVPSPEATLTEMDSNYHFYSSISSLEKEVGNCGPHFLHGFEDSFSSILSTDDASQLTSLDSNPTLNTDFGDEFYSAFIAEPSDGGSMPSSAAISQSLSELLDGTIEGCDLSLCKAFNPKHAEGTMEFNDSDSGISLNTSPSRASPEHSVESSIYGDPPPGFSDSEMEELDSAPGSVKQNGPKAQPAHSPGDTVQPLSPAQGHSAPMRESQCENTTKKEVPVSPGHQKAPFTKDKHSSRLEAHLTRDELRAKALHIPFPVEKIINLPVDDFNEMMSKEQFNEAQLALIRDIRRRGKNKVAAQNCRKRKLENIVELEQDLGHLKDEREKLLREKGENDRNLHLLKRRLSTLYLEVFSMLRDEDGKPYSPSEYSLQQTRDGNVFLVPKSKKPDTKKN
In words: Activation of NRF2 in mouse BV2 cells assessed as increase in nuclear NRF2 level incubated for 6 hrs by Western blot analysis. It counts as cell-based. The gist of the method: (§1)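 BV-2 cells washed in ice-cold PBS and lysed on ice for 40 min in RIPA buffer with protease inhibitors. Nuclear fractions prepared separately. 10 μg protein run on SDS-PAGE and blotted to PVDF. Membranes blocked in 5% skim milk/TBST and probed overnight at 4 °C for Nrf2, HO-1, GCLM or SOD1. HRP secondary with ECL detection. Band densities normalised to Lamin B1 or β-actin.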

Data set [2] can be described thus: Stability in human plasma assessed as compound remaining after 30 mins. It counts as ADME, cell-free. Particulars: read-out: Stability.
Data set [3] has as its target T1, Nuclear factor erythroid 2-related factor 2 (Mus musculus). The data set can be described thus: Activation of NRF2 in mouse BV2 cells assessed as increase in HO1 protein expression at 3 uM incubated for 6 hrs by Western blot analysis. It counts as cell-based. A digest of the protocol: as §1
Data set [4] in a line: Lipophilicity, log P of the compound. Format: physicochemical. The note with it: octanol/water.
Another data set addresses CYP2C9 (Homo sapiens, UniProt P11712). In words: Inhibition of CYP2C9 (unknown origin) assessed as remaining activity relative to control. It counts as ADME.
Data set [5] addresses T1, Nuclear factor erythroid 2-related factor 2 (Mus musculus). In words: Activation of NRF2 in mouse BV2 cells assessed as inhibition of LPS-stimulated iNOS expression preincubated for 3 hrs followed by LPS stimulation for 24 hrs by Western blot analysis. It counts as cell-based. The gist of the method:
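LPS-stimulated BV-2 cells pretreated with compound for 3 h. iNOS immunoblot (1:500) on 10 μg RIPA lysate protein, detected by ECL. Densities normalised to β-actin or Lamin B1 and compared with LPS-treated control.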

The target is the same in data set [6]. The data set can be described thus: Activation of NRF2 in mouse BV2 cells assessed as increase in HO1 mRNA level at 0.1 to 10 uM incubated for 8 hrs by qRT-PCR analysis. It counts as cell-based. The gist of the method: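 BV-2 microglia grown in RPMI 1640 with 10% FBS, 2.05 mM L-glutamine and penicillin-streptomycin at 37 °C, 5% CO2. Cells exposed to a range of compound concentrations for 8 h. Ho-1 or Gclm mRNA measured by qRT-PCR and expressed relative to untreated control. Means ± SEM, one-way ANOVA with Dunnett's test.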

Molecules are shown by their SMILES. Activity calls are given as the source filed them. No cut-off for these calls is given here. Where only a bound is given, the exact number is not on record here.

Chain of CYP2C9 (P11712 whole entry): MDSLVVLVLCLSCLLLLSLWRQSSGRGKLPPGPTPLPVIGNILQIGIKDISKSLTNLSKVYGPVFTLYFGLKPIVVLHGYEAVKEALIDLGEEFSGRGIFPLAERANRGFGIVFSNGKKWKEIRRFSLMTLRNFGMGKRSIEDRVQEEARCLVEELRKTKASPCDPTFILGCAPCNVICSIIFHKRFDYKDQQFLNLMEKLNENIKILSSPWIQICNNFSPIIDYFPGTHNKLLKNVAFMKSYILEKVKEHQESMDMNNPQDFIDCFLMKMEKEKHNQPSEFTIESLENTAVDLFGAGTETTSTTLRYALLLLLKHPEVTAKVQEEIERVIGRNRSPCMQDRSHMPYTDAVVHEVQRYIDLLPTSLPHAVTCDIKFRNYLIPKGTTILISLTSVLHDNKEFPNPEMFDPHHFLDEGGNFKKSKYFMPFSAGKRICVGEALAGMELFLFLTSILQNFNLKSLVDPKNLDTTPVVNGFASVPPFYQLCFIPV

On to `CN1CCN(C(=O)COc2ccc(C(=O)/C=C/c3ccccc3C(F)(F)F)cc2)CC1.Cl`, for which the values for the activity entry in the data set with Mus musculus and at CYP2C9 were “Non-Toxic” and 95.1%, respectively. The Activity entry in data set [1] and in data set [5] was “Dose-dependent effect” in each case. The remaining at 0.5 h in data set [2] is over 100%. The Activity result in data set [3] and in data set [6] was “Active” in each case. The compound also yielded a logP in data set [4] of 3.22.

Values taken from ChEMBL document CHEMBL4312006, “A novel chalcone derivative as Nrf2 activator attenuates learning and memory impairment in a scopolamine-induced mouse model” (Eur J Med Chem, 2020).
